Screens deposited in PubChem BioAssay by several laboratories.
CAL PDZ FP-1 = CAL PDZ peptide-binding inhibitors, primary screen, biochemical, fluorescence polarization, Cer-tagged CAL PDZ, HTS | Golgi-associated PDZ and coiled-coil motif-containing protein (Homo sapiens), Q9HD26 | purified CAL PDZ, TMR-peptide fluorescence polarization, 1 h | inhibition, % at 20 µM | 330,000 tested, 0.02% active;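 active = highest replicate inhibition of at least 40%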;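 also: plate controls were DMSO neutral control wells for no effect and unlabeled competitor peptide control wells for full effect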
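Material – purified CerCALP PDZ construct · Detection – FP readout, S and P plane fluorescence · Measure – percent inhibition from loss of millipolarization · Controls – unlabelled peptide for full inhibition, DMSO wells as neutral · Probe or stimulus – TMR-labelled reporter peptide T*-PRC34 bound in PDZ groove · Times – 1 h at RT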
Cardiac RTF inh = cardiac RTF calcium sensitivity inhibitors, primary screen, biochemical, IANBD-TnC fluorescence, EC70 calcium | IANBD-labeled cardiac RTF, Ca2+ fluorescence | inhibition, % at 7.15 µM | 340,000 tested, 0.12% active | AID 493244, 2011;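 active = inhibition above the mean inhibition of all tested compounds plus 3 SD, cut at about 17% in these data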;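 also: assay run at fixed EC70 calcium of 1.6 mM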
cardiac RTF act = cardiac RTF calcium sensitivity activators, primary screen, biochemical, IANBD-TnC fluorescence, EC20 calcium; 340,000 tested, 0.24% active; IANBD-labeled TnC RTF fluorescence at EC20 calcium; 0% EC20 calcium, 100% full calcium; Troponin I, cardiac muscle (Homo sapiens) + Troponin T, cardiac muscle (Homo sapiens) + …; activation, % at 7.2 µM;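 active = activation above the mean over all tested compounds plus 3 SD, cut at about 30% in these data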;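 also: rise in fluorescence read as greater calcium sensitivity of cardiac thin filaments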
CAL PDZ FP-2 = untagged CAL PDZ binding inhibitors, primary screen, biochemical, fluorescence polarization, HTS | Golgi-associated PDZ and coiled-coil motif-containing protein (Homo sapiens), Q9HD26 | purified CAL PDZ, TMR-peptide fluorescence polarization, 1 h | inhibition, % at 24.9 µM | 300,000 tested, 0.92% active | AID 602252, 2012;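 active = mean inhibition of at least 30% with at least half of replicates also reaching 30%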;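 also: 0% = DMSO neutral control and 100% = excess unlabeled competitor peptide PRC23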
Keap1 Nrf2 FP = Keap1-Nrf2 protein-protein interaction inhibitors, primary screen, biochemical, fluorescence polarization, single point | Kelch-like ECH-associated protein 1 (Homo sapiens), Q14145 | 340,000 tested, 0.15% active | inhibition, % at 9.4 µM | AID 504523, 2011 | Keap1 Kelch-Nrf2 peptide fluorescence polarization, 1536-well; in the data active = inhibition above about 12%;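 also: human Keap1 Kelch domain with fluorescein labeled Nrf2 9mer peptide probe; 0% = neutral control wells and 100% = peptide positive control; higher means more block of Keap1 binding to Nrf2 peptide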
Target sequence (Q14145 whole entry, looked up, the tested form may be a part): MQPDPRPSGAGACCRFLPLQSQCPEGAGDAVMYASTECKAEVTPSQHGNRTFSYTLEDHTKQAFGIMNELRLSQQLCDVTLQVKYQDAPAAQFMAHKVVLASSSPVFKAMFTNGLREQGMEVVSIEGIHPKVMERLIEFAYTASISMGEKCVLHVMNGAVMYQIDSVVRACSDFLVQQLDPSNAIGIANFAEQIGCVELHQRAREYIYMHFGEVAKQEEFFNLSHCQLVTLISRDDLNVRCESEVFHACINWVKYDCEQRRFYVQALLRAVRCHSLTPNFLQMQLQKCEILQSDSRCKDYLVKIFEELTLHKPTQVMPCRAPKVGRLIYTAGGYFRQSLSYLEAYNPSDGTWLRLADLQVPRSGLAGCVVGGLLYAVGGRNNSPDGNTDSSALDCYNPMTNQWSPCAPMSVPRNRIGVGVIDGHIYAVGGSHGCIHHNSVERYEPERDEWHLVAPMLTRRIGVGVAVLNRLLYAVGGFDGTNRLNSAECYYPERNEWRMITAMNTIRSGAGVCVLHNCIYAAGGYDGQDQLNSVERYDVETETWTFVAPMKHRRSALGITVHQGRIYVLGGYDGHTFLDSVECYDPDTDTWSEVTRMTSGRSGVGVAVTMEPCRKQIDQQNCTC
C-LANA FP = inhibitors of KSHV C-LANA binding to DNA, primary screen, biochemical, fluorescence polarization, FAM-LBS DNA, MBP-C-LANA, single point | AID 504423, 2011 | Kaposi's sarcoma herpesvirus LANA C-terminal domain (residues 932-1162) DNA binding | 340,000 tested, 0.078% active | inhibition, % at 9 µM;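 active = highest replicate inhibition at or above 60% at 9 µM, even if other replicates fall short; inactive = all replicates below 60% inhibition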;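 also: 0% = neutral control wells and 100% = 4 µM acridine orange control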
Keap1 Kelch bind = Keap1 Kelch domain binders by thermal stabilisation, dose response, biophysical, thermal shift, RT-PCR instrument, cherry-pick; shares compounds with Keap1 Nrf2 FP; delta Tm; active compounds read high; max delta Tm, degrees C; 400 tested, 8% active; AID 651823, 2012; in the data active = max delta Tm above about 0.48 degrees C
Sypro dye melt = Sypro Orange dye melt without protein, dose response, artefact control for Keap1-Nrf2 interaction inhibitor project, biochemical, thermal shift counterscreen, cherry-pick | AID 651858, 2012 | delta Tm, degrees C (no concentration beside the values) | 140 tested, under 10 active | Sypro Orange dye-only thermal melt, no protein, delta Tm; top dose 26 µM | shares compounds with Keap1 Nrf2 FP;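 active = at highest dose tested, delta Tm positive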
Starred values were filed as active, the others as inactive; / = no result shown. Sampled rows, rich in hits. Any-hit rate of the full collection: about 1.3%.

SMILES	CAL PDZ FP-1	Cardiac RTF inh	cardiac RTF act	CAL PDZ FP-2	Keap1 Nrf2 FP	C-LANA FP	Keap1 Kelch bind	others
O=C1C2CCN(CC2)C1Cc1ccc(OCc2ccccc2)cc1 (centres undefined)	-1	-2	4	4	-3	0	/
COCCNC(=O)Cn1cc(/C=C2\C(=O)NC(=O)N(c3cccc(C)c3C)C2=O)c2ccccc21	/	-10	3	-8	20*	53	-0.22	Sypro dye melt=-30
O=C(O)c1cccc2c1NC(C(=O)O)C1CC(Sc3ccccc3[N+](=O)[O-])C(Cl)C21 (centres undefined)	2	56*	-37	8	31*	132*	1*
CC1=NCCc2c1[nH]c1cc(O)ccc21	0	-432	334*	4	102*	168*	-0.16	Sypro dye melt=-36
COc1cccc(N2C(=O)/C(=C/c3ccc(C)o3)C(=O)NC2=S)c1	0	-8	2	-6	-13	1	/
CCCNC(=O)N1[C@H]2CC[C@@H]1C(C(=O)OC)=C(c1ccc3ccccc3c1)C2	-1	-7	-5	-1	1	4	/
CCOC(=O)c1c(/N=C/c2c(O)n(-c3cccc(C)c3)c(=O)[nH]c2=O)sc2c1CCCC2	1	-2	-3	-1	72*	9	-0.08
CC1=C[C@@H]2c3cccc4[nH]cc(c34)C[C@H]2N(C)C1	0	-40	36*	2	14*	17	0
CCOC(=O)C1(c2ccccc2)CCN(CCc2ccc(NC(=O)CCC(=O)O)cc2)CC1	0	-2	2	-4	-4	1	/
Cc1nc2ccccc2c(=O)n1-c1cccnc1	0	-3	0	-9	7	-1	/
COc1ccc(CC(C)NCCC(c2ccccc2)c2ccccc2)cc1 (centres undefined)	-2	2	-6	-2	-1	0	/
COc1ccc(-n2c(CNCCc3ccc(C)cc3)nc3ccccc3c2=O)cc1	-1	-3	1	/	36*	18	-0.19	Sypro dye melt=-28
CCn1cc(C=C2C(=O)NC(=O)NC2=O)c2ccccc21	-2	-4	1	2	21*	29	-0.08
CCN[C@@H](C)Cc1cccc(C(F)(F)F)c1	1	-2	-1	-2	1	1	/
